Screening data: PubChem, Broad Institute
T cruzi growth-1 = blocks T. cruzi growth in NIH3T3 culture; T. cruzi beta-gal in NIH3T3, GalScreen luminescence, 90 h; AID 624255; 5.9% of 77,000 active; inhibition, % at 8.34 µM;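 active = mean inhibition above about 93%, with at least 55% of replicates each passing it, limit read from the data, passing the limit was not always enough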
Pf Dd2 growth = inhibitors of Plasmodium falciparum Dd2 growth; P. falciparum Dd2 growth, SYBR Green, 72 h; active compounds read low; activity change, % at 10 µM; 2.3% of 94,000 active; AID 1159554; in the data active = activity change below about -80%
KDM4C inh = KDM4C (human) demethylase inhibition | Q9H3R0 | GST-KDM4C 2-372, H3K9me3 peptide, LANCE TR-FRET | inhibition, % at 12.5 µM | 0.15% of 96,000 active | AID 720574;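 active = mean replicate inhibition above about 25%, with at least 55% of replicates also reaching it, limit read from the data, passing the limit was not always enough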
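Material: GST-tagged GASC-1 (JMJD2C) catalytic fragment, aa 2-372. Input: enzyme final amount 10 nM. Medium: HEPES buffer, pH 7.5, plus ascorbate. Reagent: H3K9me3 peptide substrate, Fe(II), 2-oxoglutarate. Doses: single dose. Times: reaction 30 min RT, detection step 1 h RT. Measured by: LANCE TR-FRET. Evaluation: Fall in 671/618 emission ratio as inhibition.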
IDH1 mut inh = blocks human IDH1 R132H reductase activity; 0.18% of 70,000 active; inhibition, % at 10 µM; diaphorase/resazurin fluorescence, 60 min; O75874; in the data active = inhibition above about 34%
Target sequence (O75874 whole entry R132H): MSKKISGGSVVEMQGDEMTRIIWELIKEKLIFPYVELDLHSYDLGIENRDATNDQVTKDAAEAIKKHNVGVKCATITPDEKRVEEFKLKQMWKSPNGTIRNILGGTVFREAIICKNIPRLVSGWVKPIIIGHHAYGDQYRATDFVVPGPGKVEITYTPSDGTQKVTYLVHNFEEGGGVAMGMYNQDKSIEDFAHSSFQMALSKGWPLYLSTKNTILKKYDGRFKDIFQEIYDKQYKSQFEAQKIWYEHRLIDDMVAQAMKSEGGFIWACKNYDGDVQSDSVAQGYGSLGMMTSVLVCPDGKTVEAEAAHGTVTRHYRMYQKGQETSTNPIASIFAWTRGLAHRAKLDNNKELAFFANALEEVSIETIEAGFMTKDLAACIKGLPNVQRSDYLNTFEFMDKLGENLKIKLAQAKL
T cruzi growth-2 = inhibitors of T. cruzi proliferation; shares compounds with T cruzi growth-1; T. cruzi beta-gal in NIH3T3, GalScreen luminescence, 90 h; inhibition, % at 8.35 µM; 72% of 5,600 active; AID 651739;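 active = mean replicate inhibition above about 95% and at least 55% of replicates individually reaching it, limit read from the data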
T cruzi growth-3 = Trypanosoma cruzi proliferation inhibition; shares compounds with T cruzi growth-1; T. cruzi beta-gal in NIH3T3, GalScreen luminescence, 90 h; inhibition, % at 2.09 µM; 21% of 5,600 active; AID 651740;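 active = mean inhibition above about 95%, with at least 55% of replicates also reaching it, limit read from the data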
3T3 cytotox = NIH/3T3 (mouse) viability loss | shares compounds with T cruzi growth-1 | NIH/3T3 viability, CellTiter-Glo ATP luminescence, 90 h | cytotoxicity (signal decrease), % at 8.35 µM | 14% of 5,600 active;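 active = mean signal decrease across replicates above about 35% based on untreated-well scatter, with enough replicates individually passing, limit read from the data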
NIH3T3 tox 2 = cytotoxicity in mouse NIH/3T3 fibroblasts; shares compounds with T cruzi growth-1; NIH/3T3 viability, CellTiter-Glo ATP luminescence, 90 h; inhibition, % at 24.9 µM; 56% of 5,600 active; AID 651744;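 active = mean loss of cell viability signal at or above a set limit, and enough replicates individually reaching it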
Of the large screens only hits and unclear results are named; the others gave an inactive call (follow-up assays come after a bar, where shown); ! = a repeat was not active. A selection: hits, their analogues and other compounds. The true share with any hit is near 5.9%.

C/C=C/c1ccc2c(c1)O[C@@H](CN(C)Cc1ccccc1F)[C@@H](C)CN([C@@H](C)CO)S2(=O)=O	none
C[C@H](CO)N1C[C@H](C)[C@@H](CN(C)Cc2ccc(C(=O)Nc3ccccc3N)cc2)Oc2ccc(NC(=O)Nc3ccc(F)cc3)cc2CC1=O	none
C[C@@H]1CN([C@@H](C)CO)C(=O)c2cc(/C=C/c3ccccc3)cnc2O[C@H]1CN(C)Cc1ccccc1F	T cruzi growth-1 127 | T cruzi growth-2 inconclusive | T cruzi growth-3 108 | 3T3 cytotox inactive | NIH3T3 tox 2 105
CC(C)C#Cc1ccc2c(c1)O[C@H](CN(C)Cc1ccccc1)[C@@H](C)CN([C@@H](C)CO)S2(=O)=O	T cruzi growth-1 106 | T cruzi growth-2 inactive | T cruzi growth-3 103 | 3T3 cytotox inactive | NIH3T3 tox 2 106
COc1ccc(NC(=O)CN(C)S(=O)(=O)c2ccc(C)cc2)c(OC)c1	none (no result: T cruzi growth-1, Pf Dd2 growth, KDM4C inh)
COC(=O)c1cccc(NC(=O)CN(c2cccc(F)c2)S(C)(=O)=O)c1C	none (no result: T cruzi growth-1, Pf Dd2 growth, KDM4C inh)
COc1ccccc1-n1c(SCC(=O)c2ccc3c(c2)CCCC3)nc2ccccc2c1=O	none (no result: T cruzi growth-1, Pf Dd2 growth, KDM4C inh)
CCCNC(=O)[C@H]1[C@H](CO)[C@H]2Cn3c(ccc(C4=CCCC4)c3=O)[C@@H]1N2C(C)=O	none (no result: IDH1 mut inh)
NC(=O)c1ccc(NC(=O)C2CCCN(S(=O)(=O)c3ccc(Br)cc3)C2)cc1 (stereo not drawn)	none (no result: T cruzi growth-1, Pf Dd2 growth, KDM4C inh)
C[C@H](CO)N1C[C@H](C)[C@@H](CN(C)C(=O)Nc2ccccc2)OCc2cn(nn2)CCCC1=O	T cruzi growth-1 127! | T cruzi growth-2 inactive | T cruzi growth-3 inactive | 3T3 cytotox inactive | NIH3T3 tox 2 inactive
CCS(=O)(=O)N1CCCCN2[C@@H](CO)[C@H](c3ccc(-c4ccccc4F)cc3)[C@@H]2C1	T cruzi growth-1 inconclusive (no result: IDH1 mut inh) | T cruzi growth-2 104 | T cruzi growth-3 inactive | 3T3 cytotox inactive | NIH3T3 tox 2 42
CCCC#Cc1ccc([C@@H]2[C@@H](CO)N(C(=O)C3CCC3)[C@H]2C#N)cc1	none (no result: IDH1 mut inh)
N#C[C@H]1[C@@H](c2ccc(C#Cc3cccc(F)c3)cc2)[C@H](CO)N1C(=O)C1CCCC1	T cruzi growth-1 100 (no result: IDH1 mut inh) | T cruzi growth-2 inactive | T cruzi growth-3 105 | 3T3 cytotox inactive | NIH3T3 tox 2 103
C[C@H]1CN([C@@H](C)CO)S(=O)(=O)c2ccc(C3=CCCCC3)cc2O[C@H]1CN(C)Cc1ccccc1	T cruzi growth-1 120.1 | T cruzi growth-2 inactive | T cruzi growth-3 inactive | 3T3 cytotox 68.5 | NIH3T3 tox 2 105.4
O=C(Cn1cnc2ccccc2c1=O)Nc1ccc(I)cc1	none (no result: T cruzi growth-1, Pf Dd2 growth, KDM4C inh)
Cc1noc(C)c1NC(=O)Nc1ccc2c(c1)C(=O)N(C)[C@@H]1CC[C@H](CC(=O)N[C@H]3CCN(Cc4ccccc4)C3)O[C@@H]1CO2	T cruzi growth-1 109.1 (no result: IDH1 mut inh) | T cruzi growth-2 inactive | T cruzi growth-3 inactive | 3T3 cytotox inactive | NIH3T3 tox 2 inactive
CC(C)C#Cc1ccc2c(c1)O[C@@H](CN(C)C(=O)c1cccc(F)c1)[C@@H](C)CN([C@@H](C)CO)S2(=O)=O	none
CC(C)C#Cc1ccc2c(c1)O[C@@H](CN(C)Cc1ccccc1)[C@@H](C)CN([C@@H](C)CO)S2(=O)=O	T cruzi growth-1 106 | T cruzi growth-2 101 | T cruzi growth-3 inactive | 3T3 cytotox inactive | NIH3T3 tox 2 103
C[C@H](CO)N1C[C@H](C)[C@@H](CN(C)Cc2ccc(-c3ccccc3)cc2)OCc2cnnn2CCCC1=O	T cruzi growth-1 inconclusive (no result: IDH1 mut inh) | T cruzi growth-2 inactive | T cruzi growth-3 inactive | 3T3 cytotox inactive | NIH3T3 tox 2 50.9
